This is an account of results in ChEMBL document CHEMBL4138118, “Novel thioglycosyl analogs of glycosyltransferase substrates as antiviral compounds against classical swine fever virus and hepatitis C virus” (Eur J Med Chem, 2017).

Data set [1] relates to Hepatitis C virus. The data set can be described thus: Antiviral activity against HCV genotype 2a JFH1 infected in human Huh7-J20 cells assessed as inhibition of viral RNA replication at 1.56 to 75 uM after 72 hrs by SEAP reporter assay. The conditions noted are these: Hepacivirus hominis, JFH-1. In kind it is functional, organism-based. In short, it runs like this:
(§1)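 Huh7-J20 SEAP reporter cells, infected with JFH-1 HCVcc, read-out SEAP chemiluminescence in supernatant after 72 h. Model 1: 1 h compound pretreatment, 3 h infection with compound, then compound-free medium. Model 2: same, with compound kept for the full 72 h. Model 3: 3 h infection, compound added afterwards only. DMSO control; three experiments.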

Data set [2] concerns Hepatitis C virus. The data set can be described thus: Antiviral activity against HCV genotype 2a JFH1 infected in human Huh7-J20 cells assessed as inhibition of complete viral life cycle at 1.56 to 75 uM pretreated for 1 hr with cells followed by viral infection for 3 hrs and subsequent addition of fresh medium with compound measured after 72 hrs by SEAP reporter assay. The data set is classed as functional, organism-based. The note with it: Hepacivirus hominis, JFH-1. In short, it runs like this: as §1
Background: In a reporter assay the amount or activity of a reporter protein is the signal.

For data set [3], the system named is Classical swine fever virus. The data set can be described thus: Inhibition of CSFV glycosyltransferase in SK6 cells assessed as downregulation of viral E2 levels under non-reducing condition after 48 hrs by Western blot method. In kind it is cell-based. Background: A western blot detects proteins with antibodies after separation by electrophoresis.
Data set [4] deals with Classical swine fever virus. In words: Antiviral activity against CSFV infected in SK6 cells assessed as reduction of pseudo-plaque formation after 2 days by immunoperoxidase monolayer assay. In kind it is functional, organism-based. The conditions noted are these: 48 h.
Data set [5] is described as follows: Selectivity index, ratio of CC50 for Huh7.5 cells to IC50 for HCV Jc1/JFH. The data set is classed as toxicity. The conditions noted are these: human, read-out: Ratio CC50/IC50. In short, it runs like this: (§2)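 Selectivity index is CC50/IC50, taken from the cell viability assay (SK6 by MTS, Huh-7.5 by MTT) and the matching pseudo-plaque reduction assay.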
Data set [6] can be described thus: Cytotoxicity against human Huh7.5 cells assessed as reduction in cell viability after 72 hrs by MTT method. In kind it is cell-based. (In general: Tetrazolium dyes change colour on reduction, which living cells bring about.)
Data set [7] has as its system Hepatitis C virus. The data set can be described thus: Antiviral activity against HCV genotype 2a JFH1 infected in human Huh7-J20 cells assessed as inhibition of viral assembly at 1.56 to 75 uM after 72 hrs by SEAP reporter assay. The data set is classed as functional, organism-based. The note with it: Hepacivirus hominis, JFH-1. In short, it runs like this: as §1

The subject of data set [8] is Hepatitis C virus. The data set can be described thus: Antiviral activity against HCV infected in human Huh7-J17 cells assessed as inhibition of viral RNA replication at 75 uM after 72 hrs by bright-glo luciferase reporter assay relative to control. The data set is classed as functional, Hepacivirus hominis. In short, it runs like this:
(§3)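 Huh7-J17 replicon cells seeded in 96-well plates together with compound, DMSO or sofosbuvir and incubated 72 h. Cells lysed and luciferase read with Bright-Glo. Values expressed as % of DMSO-treated cells; IC50 from dose-response fit; three experiments.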

Data set [9] relates to Hepatitis C virus. The data set can be described thus: Antiviral activity against HCV infected in human Huh7-J17 cells assessed as inhibition of viral RNA replication after 72 hrs by bright-glo luciferase reporter assay. The data set is classed as functional, organism-based, Hepacivirus hominis. The method, boiled down:
as §3

The nature of data set [10]: Effect on actin levels in SK6 cells at 3.75 to 30 uM under non-reducing condition after 48 hrs by Western blot method. In kind it is ADME, cell-based, Sus scrofa. The note with it: pig.
Data set [11] deals with Hepatitis C virus. The data set can be described thus: Antiviral activity against HCV Jc1/JFH infected in human Huh7.5 cells assessed as downregulation of NS5B gene expression after 48 hrs by RT-PCR method. In kind it is functional, organism-based. The note with it: Hepacivirus hominis. The method, boiled down: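 Huh-7.5 cells infected with HCV (MOI 0.1) for 4 h, washed, then cultured with compound for 48 h. Total RNA isolated; 1 µg reverse-transcribed with an NS5B-specific reverse primer, then PCR for NS5B. Band densitometry expressed as % of untreated infected control.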

The subject of data set [12] is Hepatitis C virus. In words: Antiviral activity against HCV Jc1/JFH infected in human Huh7.5 cells assessed as reduction of pseudo-plaque formation after 72 hrs by immunoperoxidase monolayer assay. The data set is classed as functional, organism-based. In short, it runs like this:
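Huh-7.5 cells seeded at 1.5 × 10^4 per well, infected next day with Jc1/JFH HCVcc (genotype 2a) at MOI 0.1 for 3 h. Virus removed, medium with compound added; 72 h later cells fixed in cold methanol, permeabilized (0.5% Triton X-100), stained with anti-core antibody (1:300), HRP secondary. Pseudo-plaques counted by microscopy against untreated infected control; IC50 at 50% plaque reduction; three independent experiments.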

Data set [13] can be described thus: Cytotoxicity against SK6 cells assessed as reduction in cell viability after 2 days by MTS method. In kind it is cell-based, Sus scrofa. The conditions noted are these: pig. In short, it runs like this:
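SK6 viability by MTS (CellTiter 96 AQueous) assay; CC50 is the concentration reducing viability by 50%, taken from the dose-response curve.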

Data set [14] is described as follows: Cytotoxicity against human Huh7-J17 cells assessed as decrease in cell viability after 72 hrs by MTT assay. In kind it is cell-based. In short, it runs like this:
(§4)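 Uninfected Huh7-J17, Huh7-J20 or Huh-7.5 cells incubated with compound, then viability read by MTT. Time stated as 72 h for Huh7-J20 and Huh7-J17, and 48 h for Huh-7.5. Results expressed relative to DMSO-treated cells (100%); CC50 from the dose-response curve.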

Data set [15] has as its system Hepatitis C virus. The data set can be described thus: Antiviral activity against HCV genotype 2a JFH1 infected in human Huh7-J20 cells assessed as inhibition of viral entry at 1.56 to 75 uM pretreated for 1 hr with cells followed by viral infection for 3 hrs and subsequent compound washout measured after 72 hrs by SEAP reporter assay. The conditions noted are these: Hepacivirus hominis, JFH-1. In kind it is functional, organism-based. In short, it runs like this: as §1

Data set [16] can be described thus: Cytotoxicity against human Huh7-J20 cells assessed as decrease in cell viability at 1.56 to 75 uM after 72 hrs by MTT assay. In kind it is cell-based. In short, it runs like this:
as §4

The nature of data set [17]: Effect on actin levels in human Huh7.5 cells at 3.12 to 75 uM under reducing condition after 48 hrs by Western blot method. In kind it is ADME, cell-based. In short, it runs like this: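 Huh-7.5 cells infected with HCV (MOI 0.1), washed after 1–6 h, then treated with inhibitor. Lysed in RIPA buffer with protease inhibitors after 48 h (methods; legend gives 72 h p.i.). 20 µg protein run on reducing SDS-PAGE; Western blot probed with anti-E1 mAb (1:2000) and anti-actin (1:1000).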

Data set [18] can be described thus: Selectivity index, ratio of CC50 for SK6 cells to IC50 for CSFV. The conditions noted are these: pig, read-out: Ratio CC50/IC50. In kind it is toxicity. The method, boiled down:
as §2

Active and inactive are the calls of the source. The calls are words filed in the database; no cut-off is given here.

As a reminder, the inhibition is the percentage by which the read-out fell short of the control. Broadly, the IC50 is the concentration that inhibits the measured activity by half. As usually defined, the CC50 is the concentration that lowers cell viability or growth by half. For the compound `CC(=O)OC[C@H]1O[C@@H](Sc2ccc(NC(=O)[C@H]3O[C@@H](n4ccc(=O)[nH]c4=O)[C@H](O[Si](C)(C)C(C)(C)C)[C@@H]3O[Si](C)(C)C(C)(C)C)cn2)[C@H](OC(C)=O)[C@@H](OC(C)=O)[C@H]1OC(C)=O`, the inhibition entry in the data set on Hepatitis C virus [1], in the data set with Hepatitis C virus [2] and in the data set on Hepatitis C virus [7] was “Active” throughout. For the same compound, the inhibition result in data set [3] was “Dose-dependent effect”. Further, the IC50 in data set [4] amounted to 6 µM; with Hepatitis C virus [9], 3.74 µM; with Hepatitis C virus [12] (Huh7.5, 72 h), 7 µM. The selectivity ratio turned out to be 24.7 in [5] and 25.2 in data set [18]. Also, the values for the CC50 at 72 h in data set [6] and in data set [14] were 173 µM and 245 µM, respectively. For the same compound, in the data set on Hepatitis C virus [8], the inhibition at 75 µM amounted to 90%. The Activity entry in data set [10] was “Non-Toxic”; with Hepatitis C virus [11], “Dose-dependent effect”; with Hepatitis C virus [12] (Hepacivirus hominis) it was “Dose-dependent effect”; in [13] (48 h) it was “Dose-dependent effect”; in data set [16], “Non-Toxic”; in [17] it was “Non-Toxic”. Further, the CC50 at 48 h in [13] (SK6 cells) is 151 µM. The inhibition entry with Hepatitis C virus [15] was “inactive”.
